MT stabilizer: stabilizes microtubules in HeLa cells. HeLa tubulin immunostaining HCS, 24 h; share of cells brighter than vehicle mean+2SD. % tubulin-high responders, % at 10 µM. 200,000 compounds, 0.83% hits. AID 2205;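 active means plate Z-score above 3 for both tubulin-high and condensed-nucleus cell shares, with cell loss under 80%, at 10 µM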;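 further: anti alpha tubulin signal scored within the nucleus-defined area of each cell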
Ba/F3 V617F tox: reduce viability of Ba/F3 cells dependent on JAK2V617F; Ba/F3 EpoR-JAK2V617F viability, ATP luminescence; inhibition, % at 5.6 µM; 220,000 compounds, 1.1% hits; AID 1446;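 active means inhibition above the campaign mean plus 3 SD over all tested compounds, cut at about 24% in these data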;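 further: cytokine-independent growth of Ba/F3 cells driven by EpoR plus mutant JAK2; 0% = DMSO-treated cells and 100% = JAK inhibitor I control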
APP 5UTR inh: APP translation inhibition. 190,000 compounds, 0.82% hits. AID 1285. SH-SY5Y APP 5'UTR-luciferase reporter, luminescence. inhibition, % at 2 µM;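 active means inhibition above a set limit, derived from the sample mean plus 3 SD, cut at about 45% in these data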
bCat nuc transl: modulators of beta-catenin nuclear translocation; HeLa beta-catenin nuclear translocation, immunofluorescence imaging; nuclear translocation activity, % at 5 µM; 190,000 compounds, 0.3% hits; AID 1665;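 active means nuclear translocation activity above 50% at 5 µM, with a well cell count of 50 or more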;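 further: per-cell ratio of nuclear to cytoplasmic median beta-catenin stain intensity; plate controls were DMSO negative control for no effect and GSK-3 inhibitor IX positive control for full effect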
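Test system: human HeLa cell line; Doses: 5 µM primary, 0.02–20 µM confirmation; Incubation: 24 h compound exposure, 37°C; Detection: beta-catenin immunofluorescence imaging with DAPI; Read-out: beta-catenin nuclear/cytoplasmic ratio, % activation.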
BaF3 parental: parental Ba/F3 viability inhibition as JAK2V617F counter-screen; inhibition, % at 5.6 µM; 220,000 compounds, 1.1% hits; CellTiter-Glo ATP luminescence;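 active means inhibition above a per-campaign cutoff, the mean inhibition of all tested compounds plus 3 SD, cut at about 27% in these data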;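 further: 0% = DMSO wells and 100% = JAK Inhibitor I control wells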
IEC-6 cytotox: counter-screen for KLF5 inhibitors: cytotoxicity in IEC-6 cells | IEC-6 cytotoxicity, luminescence viability | inhibition, % at 5 µM | 290,000 compounds, 0.78% hits | AID 1825; in the data active means inhibition above about 22%;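 further: 0% = plate median of test compound wells and 100% = cytotoxic reference compound wells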
An asterisk follows results filed as active; · = no result shown. This is a sample that favours compounds with a hit; in the whole collection about 2.2% have one here.

SMILES	MT stabilizer	Ba/F3 V617F tox	APP 5UTR inh	bCat nuc transl	BaF3 parental	IEC-6 cytotox
O=C(Nc1ccc([N+](=O)[O-])cc1)c1ccc(S(=O)(=O)N2CCCC2)cc1	·	·	·	·	·	-4.4
O=S(=O)(Nc1ccc(-c2csc(-c3ccccc3)n2)cc1)c1ccc(F)cc1	3.5	2.9	3.7	4.5	-0.5	0.9
Oc1ccc(-c2nc(-c3ccc(O)c(O)c3)cs2)cc1	14.6*	88.3*	93.6*	66.4*	81.0*	-1.3
COc1ccc2[nH]c3c(NCc4ccco4)ncnc3c2c1	27.0*	-1.5	-44.3	6.1	5.2	3.4
Cc1ccc(-c2c[n+](Cc3ccc(Cl)c(Cl)c3)c3n2CCC3)cc1	4.7	78.4*	-9.2	-0.4	72.7*	-0.1
CCCCc1ccc(N/C(N)=N/c2nc(C)cc(C)n2)cc1	·	41.1*	·	-2.0	35.0*	11.9
CCOC(=O)C1CCN(C/C=C/c2ccccc2[N+](=O)[O-])CC1	·	·	·	·	·	6.9
COC(=O)c1ccccc1NC(=O)N[C@@H](C)C(=O)OC	4.2	-3.1	76.2*	-0.7	-1.0	3.1
CCCOc1cccc(-c2cc(C(=O)NNC(=S)NCC)c3ccccc3n2)c1	2.2	1.7	53.1*	0.3	3.3	2.9
Cc1cc(NC(=O)NC2(C(F)(F)F)Oc3ccc(Cl)cc3O2)no1 (centres undefined)	5.3	50.7*	38.2	-1.1	27.9*	4.3
C#CC[N+]1(CC#Cc2cccc3ccccc23)CCOCC1	1.8	80.7*	-12.8	-0.5	50.1*	1.0
CCOC(=O)c1c(NC(=O)CN2C(=O)NC(C)(c3ccccc3)C2=O)sc(C)c1C (centres undefined)	13.2*	2.1	17.7	62.5*	9.3	-0.6
Oc1ccc(-c2csc(-c3cccnc3)n2)c(O)c1	12.0*	4.3	-71.1	25.4	18.2	9.3
Cc1ccnc(NC(=O)c2ccc([N+](=O)[O-])o2)c1	3.1	-1.4	13.3	17.4	-2.2	5.7
COc1ccc(NS(=O)(=O)c2ccc(N3CCOCC3)c(NC(=O)c3ccccc3Cl)c2)cc1	5.5	42.7*	-1.5	-0.2	41.8*	2.2
Cc1cccc(C(=O)NC2CCN(CC(=O)Nc3ccccc3Cl)CC2)c1	·	·	·	·	·	5.2
O=C1C(Cl)=C(Nc2ccccc2)C(=O)c2ccccc21	4.4	-2.0	95.7*	-3.4	4.3	-3.2
O=c1[nH]c(COc2ccccc2)nc2ccccc12	·	·	·	·	·	2.6
FCCCOc1ccc(-c2nccc(-c3ccccn3)n2)cc1	·	·	·	·	·	9.6
OC(CNCc1ccc(-c2ccccc2)cc1)c1ccccc1 (centres undefined)	3.4	3.6	-4.0	67.9*	8.1	1.9
CC(=O)OC(COC1C[C@@H]2CC[C@@]1(C)C2(C)C)C[N+]1(C)CCCCC1 (some centres undefined)	·	0.5	·	-2.8	39.2*	-1.4
O=C(NCc1ccccn1)c1cc(-c2ccc(-c3ccccc3)cc2)nc2ccccc12	3.1	33.9*	-107.0	2.6	36.3*	14.0
O=C(NCCc1csc(-c2cccnc2)n1)c1ccc(Br)o1	2.3	-1.2	-2.0	1.5	6.0	2.7
CC1(C)CC(=O)C2=C(C1)N(CC1CCCO1)C(=O)NC2(C(F)(F)F)C(F)(F)F (centres undefined)	4.2	-2.2	7.2	0.2	38.0*	-2.3
O=C(CCC(=O)N/N=C/c1c[nH]c2ccccc12)NCc1ccccc1	2.9	-1.4	4.3	-1.9	4.7	-2.8
SMILES	MT stabilizer	Ba/F3 V617F tox	APP 5UTR inh	bCat nuc transl	BaF3 parental	IEC-6 cytotox
CCOC(=O)c1ccc2c(c1)n(CC)c(/C=C/N(C)c1ccccc1)[n+]2CC	3.8	72.9*	4.5	-0.9	66.1*	-1.5
COc1ccc(OC)c(C2(O)CSC(=Nc3cccnc3)N2Cc2ccco2)c1 (centres undefined)	2.2	5.7	6.4	-0.5	11.4	6.4
COc1ccc(/C=N/Nc2ccc(C(=O)O)cc2)cc1Br	2.4	0.9	-132.6	·	2.9	12.7
CC(=O)Oc1ccc(C(=O)NC(C)CCc2ccccc2)cc1 (centres undefined)	·	·	·	·	·	0.2
CCN(c1ccccc1)S(=O)(=O)c1ccc(N)c(OC)c1	22.4*	3.4	10.7	111.3*	11.1	10.4
C=CC[n+]1ccc(/C=C2\C=Cc3cc(C)ccc3N2CC)c2ccccc21	11.6	99.8*	27.3	0.1	84.6*	38.9*
COc1cc2c(C(=O)N3CCN(c4ccccc4)CC3)c(C)oc2cc1Br	25.6*	-0.7	-5.7	-1.7	-0.2	4.0
Cc1sc2ncnc(N3CCN(CCOc4ccc(Cl)cc4)CC3)c2c1C	0.6	11.2	3.1	0.0	31.3*	5.7
Cc1cccc(Cn2c(=O)n(-c3ccc(CC(=O)NCc4ccco4)cc3)c(=O)c3sccc32)c1	28.9*	-1.0	-10.6	-1.2	0.2	3.4
CC(C)C1OC(c2cccc(NC(=O)c3cccs3)c2)OCC1(C)C (centres undefined)	1.4	0.2	-14.7	-0.3	7.8	-4.4
CC1CC(C)CN(CCCNC(=O)C2CCCN(S(=O)(=O)N3CC(C)CC(C)C3)C2)C1 (centres undefined)	·	·	·	·	·	2.8
CCC[C@H](CN[C@@H](CNC)[C@H](C)O)NCCc1ccc(OC)cc1	·	·	·	·	·	-3.3
COC(=O)c1nnn(-c2nonc2N)c1CN1CCc2ccccc21	36.3*	-1.6	7.8	0.0	3.2	-0.9
C=CCNC1=C(Cl)C(=O)c2ccccc2C1=O	3.7	0.4	-3.1	0.5	1.0	26.7*
O=C(O)CCn1c2c(c3ccccc31)CCCC2	0.9	6.0	4.8	1.6	9.7	0.4
CC1CCN(C(=O)CCNC(=O)c2ccccc2Cl)CC1	·	·	·	·	·	1.0
O=C(NC(Cc1ccccc1)C(=O)O)c1cccnc1Cl (centres undefined)	·	·	·	·	·	-1.5
Cc1cccc(C(C)C)c1NC(=O)COC(=O)CCN1C(=O)C2CC=CCC2C1=O (centres undefined)	·	·	·	·	·	0.5
CCOc1ccc(CCNC(=O)Cn2nc(C)c3c(C)n(-c4ccccc4)nc3c2=O)cc1OCC	·	·	·	·	·	2.9
O=C(Nc1ccc(F)cc1)c1nn(-c2ccccc2)c(=O)cc1Cl	4.9	-3.2	-5.8	-0.3	-3.9	14.9
N#CC1=C(SCC(=O)Nc2nccs2)NC(=O)CC1c1ccccc1 (centres undefined)	40.4*	3.9	-9.6	·	6.7	1.3
c1ccc(-c2cc(-c3nnc4n3N=C(c3ccc5ccccc5c3)CS4)[nH]n2)cc1	20.7*	-1.2	-26.3	-0.3	3.4	-5.2
COc1ccc(-n2nc(C(=O)N3CCC(N4CCCCC4)CC3)c3c4ccccc4n(C)c3c2=O)cc1	·	·	·	·	·	2.5
O=C(N/N=C/c1cccc2ccccc12)c1cc2ccccc2o1	·	·	·	·	·	9.3
CCOC(=O)N1CCC(NC(=O)CN(c2ccc(C(C)C)cc2)S(=O)(=O)c2c(C)nn(C)c2C)CC1	·	·	·	·	·	-2.2
COc1ccc(C2CC(c3cccs3)=Nc3ccccc3S2)cc1 (centres undefined)	20.6*	0.8	-85.2	-0.8	3.0	0.2

Source: PubChem BioAssay
